Experimental data of several laboratories.
Lines come from different studies, so protocols differ.
Target: Tyrosine-protein kinase BTK (BTK, Homo sapiens, UniProt Q06187)
Effect on: enzyme activity
Mode: inhibitor

`CCN(CC)CCNC(=O)c1c(C)[nH]c(/C=C2\C(=O)Nc3ccc(F)cc32)c1C` has an inhibition of 16% (0.3 µM).
For `CNCc1ccc(-c2cc(-c3nc(-c4ccc(S(=O)(=O)C(C)C)cc4)cnc3N)on2)cc1`, the inhibition was 4% (0.4 µM).
For `Cc1ccc(Nc2nccc(N(C)c3ccc4c(C)n(C)nc4c3)n2)cc1S(N)(=O)=O`, the inhibition was 12% (0.3 µM).
The inhibition of `O=C(CSc1nc2nccnc2c(=O)n1CCc1ccccc1)Nc1nccs1` is reported as 4% (10 µM).
The inhibition of `COc1cc2nccc(Oc3ccc(NC(=O)c4c5n(n(-c6ccc(F)cc6)c4=O)CCCC5)cc3)c2cc1OC` is reported as -7% (0.1 µM).
`COc1ccc(F)cc1C(=O)NCc1ccc(-c2nn([C@@H](C)C(F)(F)F)c(N)c2C(N)=O)cc1` has an inhibition of 97% (radiometric; 0.1 µM).
`CN(C)C1CCN(CC#Cc2nn(C3CCCC3)c3nc(NCc4ccccc4)ncc23)C1` (stereo not shown) has an inhibition of 22% (FRET; 10 µM).
For `CN(c1ncccc1CNc1nc(Nc2ccc3c(c2)CC(=O)N3)ncc1C(F)(F)F)S(C)(=O)=O`, the inhibition was 65% (1 µM).
For `CNC(=O)c1cc(Oc2ccc(NC(=O)Nc3ccc(Cl)c(C(F)(F)F)c3)cc2)ccn1`, the inhibition was 43% (10 µM).
With `CNC(=O)c1cc2c(Oc3ccc(NC(=O)C4(C(=O)Nc5ccc(F)cc5)CC4)cc3)ccnc2cc1OC` the inhibition was 94% (radiometric; 1 µM).
With `CC/C(=N\NC(=O)NCc1cccc(O)c1)c1ccc(O)c(C)c1O` the inhibition was -0.2% (0.1 µM).
`CCCS(=O)(=O)Nc1ccc(F)c(C(=O)c2c[nH]c3ncc(-c4ccc(Cl)cc4)cc23)c1F` has an inhibition of less than 10% (1 µM).
`COc1cc2ncnc(Nc3ccc(Oc4ccccc4)cc3C)c2cc1OC` gave an inhibition of 71% (1 µM).
